Source: ChEMBL document CHEMBL4190394, “Discovery of Novel Pazopanib-Based HDAC and VEGFR Dual Inhibitors Targeting Cancer Epigenetics and Angiogenesis Simultaneously” (J Med Chem, 2018)
The source made the active and inactive calls. The rule behind the calls is not given here.

How the values were obtained:
[1] = biological target: T1, Vascular endothelial growth factor receptor 2 (Homo sapiens, UniProt P35968); test: Inhibition of VEGFR-2 (unknown origin) at 0.2 uM after 40 mins by kinase-Glo assay relative to control
Outline: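 VEGFR-2 tested at a single 200 nM concentration in a Kinase-Glo assay. Compound, kinase, substrate and ATP incubated 40 min at room temperature, then Kinase-Glo reagent added for 15 min and luminescence read. Inhibition rate reported. Replicates n ≥ 2.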

HT-29 [2] = test: Antiproliferative activity against human HT-29 cells after 72 hrs by MTT assay; format: functional, cell-based; settings: HT-29, 72 h
AGS = test: Antiproliferative activity against human AGS cells after 72 hrs by MTT assay; format: functional, cell-based
HeLa = test: Antiproliferative activity against human HeLa cells after 72 hrs by MTT assay; format: functional, cell-based
PC-3 = test: Antiproliferative activity against human PC3 cells after 72 hrs by MTT assay; format: functional, cell-based; settings: PC-3, 72 h
MDA-MB-231 = test: Antiproliferative activity against human MDA-MB-231 cells after 72 hrs by MTT assay; format: functional, cell-based; settings: MDA-MB-231, 72 h
HT-1080 = test: Antiproliferative activity against human HT1080 cells after 72 hrs by MTT assay; format: functional, cell-based; settings: HT-1080, 72 h
HEL = test: Antiproliferative activity against human HEL cells after 72 hrs by MTT assay; format: functional, cell-based
MOLT-4 = test: Antiproliferative activity against human MOLT4 cells after 72 hrs by MTT assay; format: functional, cell-based; settings: MOLT-4, 72 h
K562 = test: Antiproliferative activity against human K562 cells after 72 hrs by MTT assay; format: functional, cell-based; settings: K562, 72 h
HUVEC [3] = test: Cytotoxicity activity against HUVEC after 72 hrs by MTT assay; format: cell-based; settings: Homo sapiens
Outline: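 HUVECs kept in RPMI1640 with 10% FBS at 37 °C, 5% CO2. Cells seeded the day before, grown 12 h, then exposed to a range of compound concentrations for 72 h. Then 0.5% MTT added for 4 h, formazan dissolved in DMSO, and absorbance read at 570 nm.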

Histone deacetylase 1 = Histone deacetylase 1 (Homo sapiens, UniProt Q13547); test: Inhibition of HDAC1 (unknown origin) using fluorogenic substrate preincubated for 5 mins followed by substrate addition measured after 30 mins by fluorescence-based assay
Histone deacetylase 2 = Histone deacetylase 2 (Homo sapiens, UniProt Q92769)
Histone deacetylase 3 = Histone deacetylase 3 (Homo sapiens, UniProt O15379)
[4] = biological target: T1, Vascular endothelial growth factor receptor 2; test: Inhibition of VEGFR-2 (unknown origin) after 40 mins by kinase-Glo assay
Outline: (§1)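 Kinase-Glo luminescent assay run by a contract lab. Compound, kinase, substrate and ATP diluted in kinase buffer and incubated 40 min at room temperature. IC50 obtained by nonlinear regression of normalized dose–response.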

[5] = biological target: Vascular endothelial growth factor receptor 1 (Homo sapiens, UniProt P17948); test: Inhibition of VEGFR-1 (unknown origin) after 40 mins by kinase-Glo assay; outline: as §1
[6] = biological target: Macrophage colony-stimulating factor 1 receptor (Homo sapiens, UniProt P07333); test: Inhibition of C-fms (unknown origin) after 40 mins by kinase-Glo assay
[7] = biological target: Mast/stem cell growth factor receptor Kit (Homo sapiens, UniProt P10721); test: Inhibition of C-kit (unknown origin) after 40 mins by kinase-Glo assay; outline: as §1
[8] = biological target: T1, Vascular endothelial growth factor receptor 2; test: Inhibition of VEGF-stimulated VEGFR2 phosphorylation in human HUVEC cells at 100 nM preincubated for 2 hrs followed by VEGF stimulation by Western blot analysis; format: cell-based
Outline: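 HUVECs pretreated 2 h with compound or DMSO, then stimulated with VEGF (50 ng/ml). Cells lysed in ice-cold RIPA and protein measured by BCA. Lysates run on SDS-PAGE and immunoblotted for phospho-VEGFR-2, with total VEGFR-2 as loading control. Detection by ECL.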

HUVEC [9] = test: Antiangiogenic activity in human HUVEC cells assessed as reduction in capillary-like tubular network formation at 0.1 uM after 6 hrs by phase-contrast microscopy; format: functional, cell-based
Outline: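 HUVECs trypsinized and seeded at 40000/well on Matrigel polymerized 0.5 h at 37 °C. Cells held 6 h at 37 °C in M199 with 5% FBS, with compound or DMSO. Tube formation viewed and photographed by phase-contrast microscopy at 200 magnification. Three independent experiments.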

[10] = Cmax in Sprague-Dawley rat at 2 mg/kg, iv by LC-MS/MS analysis; format: ADME, organism-based; set-up: dose 2 mg/kg, route intravenous; settings: in vivo
Outline: (§2)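 Sprague–Dawley rats (N = 6) dosed with the hydrochloride salt, 2 mg/kg IV or 10 mg/kg PO. Jugular vein blood drawn at set time points and kept on ice. Plasma separated by centrifugation, stored at -80 °C, and quantified by LC-MS/MS.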

Thoracic aorta = test: Antiangiogenic activity in Sprague-Dawley rat thoracic aorta ring assessed as reduction in micro-vessel growth at 5 uM treated every day for 6 days by matrigel-based inverted microscopic analysis relative to control; format: functional, tissue-based
Outline: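 Aortas taken from 4–6-week-old Sprague–Dawley rats, cut into 1-mm rings and embedded in Matrigel. Rings held 30 min at 37 °C, 5% CO2, then treated daily for 6 days with compound or 0.5% DMSO vehicle. Microvessel outgrowth photographed on day 7 at ×200. Three independent experiments.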

[11] = Tmax in Sprague-Dawley rat at 10 mg/kg, po by LC-MS/MS analysis; format: ADME, organism-based; settings: in vivo; outline: as §2
[12] = MRT (0 to t) in Sprague-Dawley rat at 2 mg/kg, iv by LC-MS/MS analysis; format: ADME, organism-based; settings: in vivo; outline: as §2
[13] = Apparent volume of distribution in Sprague-Dawley rat at 2 mg/kg, iv by LC-MS/MS analysis; format: ADME, organism-based; settings: in vivo, read-out: Vz; outline: as §2
[14] = Clearance in Sprague-Dawley rat at 2 mg/kg, iv by LC-MS/MS analysis; format: ADME, organism-based; settings: in vivo; outline: as §2
HT-29 [15] = test: Antitumor activity against human HT-29 cells xenografted in BALB/c nu mouse assessed as tumor growth inhibition at 50 mg/kg, po administered for 25 consecutive days measured every 3 days during compound dosing relative to control; format: functional; settings: HT-29, po, read-out: TGI
Outline: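 HT-29 cells (1×10^7) implanted s.c. in right flank of male BALB/c-nu mice aged 5–6 weeks. At about 100 mm³ (day 10), mice randomized 6 per group and dosed orally for 25 consecutive days. Controls received PBS with 5% DMSO. T/C is mean RTV (Vt/V0) treated over control. TGI taken from final tumor weights. Student's two-tailed t test.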

Mus musculus [16] = test: Toxicity in nu BALB/c mouse xenografted with human HT-29 cells assessed as reduction in body weight at 50 mg/kg , po administered for 25 consecutive days measured every day during compound dosing; format: organism-based; settings: in vivo
Mus musculus [17] = test: Hepatotoxicity in nu BALB/c mouse xenografted with human HT-29 cells at 50 mg/kg , po administered for 25 consecutive days by macroscopic analysis; format: toxicity, organism-based; settings: in vivo
Outline: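 HT-29 xenografted male BALB/c-nu mice dosed orally for 25 days, with PBS (5% DMSO) controls. After treatment mice were sacrificed and dissected, and internal organ injury was examined macroscopically.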

[18] = biological target: Histone deacetylase 1/2/3 (Homo sapiens) (UniProt Q13547+O15379+Q92769); settings: HeLa, at 1 µM

T1 sequence (P35968 whole entry): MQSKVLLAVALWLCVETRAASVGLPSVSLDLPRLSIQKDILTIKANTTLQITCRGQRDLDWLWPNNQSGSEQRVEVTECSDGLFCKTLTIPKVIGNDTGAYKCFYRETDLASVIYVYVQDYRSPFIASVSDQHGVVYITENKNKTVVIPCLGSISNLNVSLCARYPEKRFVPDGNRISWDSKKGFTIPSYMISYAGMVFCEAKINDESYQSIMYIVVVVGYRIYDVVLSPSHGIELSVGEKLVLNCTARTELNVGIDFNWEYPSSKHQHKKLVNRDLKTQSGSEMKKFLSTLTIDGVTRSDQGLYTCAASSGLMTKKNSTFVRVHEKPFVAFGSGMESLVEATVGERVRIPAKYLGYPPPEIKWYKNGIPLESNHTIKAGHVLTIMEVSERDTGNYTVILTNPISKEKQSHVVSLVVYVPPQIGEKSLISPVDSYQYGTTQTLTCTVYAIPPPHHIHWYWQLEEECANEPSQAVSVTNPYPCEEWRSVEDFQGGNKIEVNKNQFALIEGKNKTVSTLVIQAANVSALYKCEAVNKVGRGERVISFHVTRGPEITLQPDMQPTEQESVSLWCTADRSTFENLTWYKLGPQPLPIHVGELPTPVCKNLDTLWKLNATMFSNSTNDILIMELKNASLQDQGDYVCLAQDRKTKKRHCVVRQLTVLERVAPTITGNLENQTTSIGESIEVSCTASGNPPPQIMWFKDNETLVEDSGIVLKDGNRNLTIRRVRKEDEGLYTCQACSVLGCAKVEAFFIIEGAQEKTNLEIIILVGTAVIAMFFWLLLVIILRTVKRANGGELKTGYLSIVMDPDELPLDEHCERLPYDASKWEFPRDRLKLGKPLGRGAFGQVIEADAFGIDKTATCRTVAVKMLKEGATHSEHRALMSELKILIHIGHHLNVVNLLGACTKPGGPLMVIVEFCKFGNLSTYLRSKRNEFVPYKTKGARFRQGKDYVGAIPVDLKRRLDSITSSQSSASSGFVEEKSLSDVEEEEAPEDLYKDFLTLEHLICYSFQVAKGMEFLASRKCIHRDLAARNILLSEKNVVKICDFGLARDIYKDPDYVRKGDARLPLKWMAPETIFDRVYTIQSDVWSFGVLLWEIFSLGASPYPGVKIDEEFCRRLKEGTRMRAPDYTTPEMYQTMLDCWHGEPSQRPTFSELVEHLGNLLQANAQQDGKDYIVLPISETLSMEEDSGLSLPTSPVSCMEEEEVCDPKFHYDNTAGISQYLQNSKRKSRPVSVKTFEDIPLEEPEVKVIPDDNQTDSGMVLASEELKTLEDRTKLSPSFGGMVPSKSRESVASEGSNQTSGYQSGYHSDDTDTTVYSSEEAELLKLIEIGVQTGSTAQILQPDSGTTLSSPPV
Histone deacetylase 3, sequence (O15379 whole entry): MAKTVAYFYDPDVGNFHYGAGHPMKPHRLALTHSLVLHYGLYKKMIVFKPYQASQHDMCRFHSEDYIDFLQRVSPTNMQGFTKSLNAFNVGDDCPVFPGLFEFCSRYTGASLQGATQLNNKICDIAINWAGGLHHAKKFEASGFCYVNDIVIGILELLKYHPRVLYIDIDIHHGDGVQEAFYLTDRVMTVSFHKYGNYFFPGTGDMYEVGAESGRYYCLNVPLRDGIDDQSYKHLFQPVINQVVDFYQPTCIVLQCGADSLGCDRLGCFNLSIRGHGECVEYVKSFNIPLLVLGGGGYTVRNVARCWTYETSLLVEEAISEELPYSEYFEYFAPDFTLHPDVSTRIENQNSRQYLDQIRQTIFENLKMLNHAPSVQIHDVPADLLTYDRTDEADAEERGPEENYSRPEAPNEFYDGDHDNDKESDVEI
Histone deacetylase 2, sequence (Q92769 whole entry): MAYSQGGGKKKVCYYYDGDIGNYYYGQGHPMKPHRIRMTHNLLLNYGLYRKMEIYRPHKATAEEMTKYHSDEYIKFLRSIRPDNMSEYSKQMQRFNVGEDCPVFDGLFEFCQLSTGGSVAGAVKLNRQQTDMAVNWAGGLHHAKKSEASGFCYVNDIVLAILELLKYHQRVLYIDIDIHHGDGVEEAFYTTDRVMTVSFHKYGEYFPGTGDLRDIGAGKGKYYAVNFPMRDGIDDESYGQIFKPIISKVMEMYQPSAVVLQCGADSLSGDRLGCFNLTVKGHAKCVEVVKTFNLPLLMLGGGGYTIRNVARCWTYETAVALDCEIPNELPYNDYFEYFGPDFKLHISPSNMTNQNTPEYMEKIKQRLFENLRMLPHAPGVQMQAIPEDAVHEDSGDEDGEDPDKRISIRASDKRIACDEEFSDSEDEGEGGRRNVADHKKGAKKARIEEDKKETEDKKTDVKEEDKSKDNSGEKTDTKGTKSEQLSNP
Macrophage colony-stimulating factor 1 receptor, sequence (P07333 whole entry): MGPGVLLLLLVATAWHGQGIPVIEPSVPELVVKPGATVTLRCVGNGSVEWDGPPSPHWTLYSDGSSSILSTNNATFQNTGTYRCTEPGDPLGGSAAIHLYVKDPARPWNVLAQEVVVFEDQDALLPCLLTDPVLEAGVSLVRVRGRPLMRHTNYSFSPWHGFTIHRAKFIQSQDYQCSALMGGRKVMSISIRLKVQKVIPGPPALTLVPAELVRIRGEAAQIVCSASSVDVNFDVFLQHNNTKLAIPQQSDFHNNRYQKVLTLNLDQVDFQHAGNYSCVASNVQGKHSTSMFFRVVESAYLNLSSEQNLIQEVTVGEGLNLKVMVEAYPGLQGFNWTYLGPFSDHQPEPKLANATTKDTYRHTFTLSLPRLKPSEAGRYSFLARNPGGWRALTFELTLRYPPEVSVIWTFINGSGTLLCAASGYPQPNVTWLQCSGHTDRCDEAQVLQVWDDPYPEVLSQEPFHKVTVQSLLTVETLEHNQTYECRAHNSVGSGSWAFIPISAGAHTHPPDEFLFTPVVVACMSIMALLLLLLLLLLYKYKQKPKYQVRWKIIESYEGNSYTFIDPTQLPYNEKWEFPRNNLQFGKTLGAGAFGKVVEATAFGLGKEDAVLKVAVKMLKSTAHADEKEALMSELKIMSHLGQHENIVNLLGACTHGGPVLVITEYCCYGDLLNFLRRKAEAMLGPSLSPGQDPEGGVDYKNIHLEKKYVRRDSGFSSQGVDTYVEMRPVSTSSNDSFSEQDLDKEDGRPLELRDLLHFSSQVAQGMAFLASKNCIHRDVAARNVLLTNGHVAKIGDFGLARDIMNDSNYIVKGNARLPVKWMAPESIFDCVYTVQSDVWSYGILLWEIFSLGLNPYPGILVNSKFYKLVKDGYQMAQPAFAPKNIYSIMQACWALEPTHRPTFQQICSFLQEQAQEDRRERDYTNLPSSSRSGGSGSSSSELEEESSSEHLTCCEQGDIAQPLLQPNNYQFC
Histone deacetylase 1, sequence (Q13547 whole entry): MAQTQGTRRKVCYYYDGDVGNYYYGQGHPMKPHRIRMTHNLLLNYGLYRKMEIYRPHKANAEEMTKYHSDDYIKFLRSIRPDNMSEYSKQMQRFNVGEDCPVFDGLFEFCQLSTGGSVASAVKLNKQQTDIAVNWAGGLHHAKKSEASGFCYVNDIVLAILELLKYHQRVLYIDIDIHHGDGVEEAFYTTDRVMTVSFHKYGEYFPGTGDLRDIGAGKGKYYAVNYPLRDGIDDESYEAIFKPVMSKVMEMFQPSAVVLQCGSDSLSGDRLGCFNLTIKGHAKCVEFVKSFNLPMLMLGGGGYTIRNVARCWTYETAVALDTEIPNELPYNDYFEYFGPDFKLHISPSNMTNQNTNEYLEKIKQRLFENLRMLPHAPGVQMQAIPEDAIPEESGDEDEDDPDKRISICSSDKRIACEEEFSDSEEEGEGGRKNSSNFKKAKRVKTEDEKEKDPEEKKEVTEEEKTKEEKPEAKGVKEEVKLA
Vascular endothelial growth factor receptor 1, sequence (P17948 whole entry): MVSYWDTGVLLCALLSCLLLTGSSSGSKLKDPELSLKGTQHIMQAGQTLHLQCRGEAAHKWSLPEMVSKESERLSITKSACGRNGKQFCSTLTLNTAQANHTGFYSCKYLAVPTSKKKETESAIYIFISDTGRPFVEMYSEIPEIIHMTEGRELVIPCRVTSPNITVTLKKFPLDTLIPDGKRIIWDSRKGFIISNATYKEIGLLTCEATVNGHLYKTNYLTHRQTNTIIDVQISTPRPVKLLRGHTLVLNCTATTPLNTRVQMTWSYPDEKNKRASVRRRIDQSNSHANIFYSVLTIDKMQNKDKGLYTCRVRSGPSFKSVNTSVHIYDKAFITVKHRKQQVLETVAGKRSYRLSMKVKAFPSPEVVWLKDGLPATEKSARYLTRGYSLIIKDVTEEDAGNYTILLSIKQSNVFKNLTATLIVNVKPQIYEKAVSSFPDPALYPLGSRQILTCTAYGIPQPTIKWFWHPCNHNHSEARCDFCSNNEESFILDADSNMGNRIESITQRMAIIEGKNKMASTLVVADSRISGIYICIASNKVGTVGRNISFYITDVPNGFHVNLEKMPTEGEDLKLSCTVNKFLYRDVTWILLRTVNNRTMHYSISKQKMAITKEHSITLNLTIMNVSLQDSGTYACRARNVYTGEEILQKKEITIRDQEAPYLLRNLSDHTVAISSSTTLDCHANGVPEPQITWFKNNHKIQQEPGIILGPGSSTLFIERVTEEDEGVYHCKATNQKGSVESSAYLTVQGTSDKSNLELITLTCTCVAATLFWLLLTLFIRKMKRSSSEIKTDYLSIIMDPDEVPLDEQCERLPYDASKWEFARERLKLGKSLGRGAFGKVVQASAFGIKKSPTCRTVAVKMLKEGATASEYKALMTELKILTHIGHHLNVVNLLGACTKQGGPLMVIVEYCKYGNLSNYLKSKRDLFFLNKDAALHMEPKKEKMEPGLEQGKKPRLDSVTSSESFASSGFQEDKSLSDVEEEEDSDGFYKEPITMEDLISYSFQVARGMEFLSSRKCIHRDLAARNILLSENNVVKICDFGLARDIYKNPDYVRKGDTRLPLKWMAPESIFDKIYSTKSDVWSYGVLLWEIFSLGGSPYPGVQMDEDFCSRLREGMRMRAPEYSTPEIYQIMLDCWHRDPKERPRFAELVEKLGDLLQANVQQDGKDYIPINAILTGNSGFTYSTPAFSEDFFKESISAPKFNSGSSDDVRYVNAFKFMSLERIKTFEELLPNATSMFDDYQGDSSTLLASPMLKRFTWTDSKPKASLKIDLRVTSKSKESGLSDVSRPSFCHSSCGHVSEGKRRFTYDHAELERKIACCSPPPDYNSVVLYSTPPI

inhibition [1]: 100%
IC50 (HT-29 [2]): 1070 nM
IC50 (AGS): > 5000 nM
IC50 (HeLa): 1710 nM
IC50 (PC-3): 2380 nM
IC50 (MDA-MB-231): 3740 nM
IC50 (HT-1080): > 5000 nM
IC50 (MOLT-4): 940 nM
IC50 (K562): 1820 nM
IC50 (Histone deacetylase 1): 590 nM
IC50 (Histone deacetylase 2): 910 nM
IC50 (Histone deacetylase 3): 430 nM
IC50 [4]: 37 nM
IC50 [5]: 22 nM
IC50 [6]: 351 nM
IC50 [7]: 125 nM
inhibition [8]: Active
Cmax [10]: 2780 ng/mL
Tmax [11]: 30 min
MRT last [12]: 67.8 min
Vd [13]: 2.06 L/kg
clearance [14]: 14.6 mL/min/kg
inhibition [18]: Active
SMILES: Cc1c2ccc(N(C)c3ccnc(Nc4ccc(C(=O)Nc5ccccc5N)cc4)n3)cc2nn1C
IC50 (HEL): 1520 nM
IC50 (HUVEC [3]): 16000 nM
Activity (HUVEC [9]): Active
Activity (Thoracic aorta): Active
inhibition in vivo at 50 mg/kg (HT-29 [15]): 40%
Activity (Mus musculus [16]): Non-Toxic
Activity (Mus musculus [17]): Non-Toxic
